Converted amounts (≈) assume the structure as drawn.
Tests used:
[1] = Selectivity index, ratio of IC50 for african green monkey (Cercopithecus aethiops) Vero cells to IC50 for Plasmodium falciparum 3D7; assay type: toxicity, cell-based; settings: read-out: Ratio IC50
How it was run: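 P. falciparum 3D7 was tested by SYBR Green I fluorescence at 0.5% parasitaemia: two-fold dilutions from 500 ng/mL (seven concentrations), duplicate wells, 72 h, then lysis buffer with dye. Vero cells (1 × 10⁴/well) got MTT after 72 h with compound. Each IC₅₀ came from non-linear regression dose–response curves; selectivity index is the Vero/3D7 ratio.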

Plasmodium falciparum = assay: Antimalarial activity against chloroquine-sensitive Plasmodium falciparum 3D7 after 72 hrs by SYBR Green assay; settings: 3D7, 72 h
Plasmodium yoelii [2] = assay: Antiplasmodial activity as reduced parasitaemia against chloroquine-resistant Plasmodium yoelii N67 infected Swiss mice (Mus musculus) at 10 mg/kg/day peroral dose over 10 days; assay type: functional; design: scale not given: the % may be the effect or the level left; settings: route oral
How it was run: (§1)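 Swiss mice inoculated on day 0 with 1×10⁶ P. yoelii N-67 parasitized RBC. […] Parasitaemia read from thin blood smears. Percent suppression calculated from the group mean against untreated infected controls.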

Plasmodium yoelii [3] = assay: Antiplasmodial activity as reduced parasitaemia against chloroquine-resistant Plasmodium yoelii N67 infected Swiss mice (Mus musculus) at 10 mg/kg/day peroral dose after 4 days; assay type: functional; design: scale not given: the % may be the effect or the level left; settings: route oral; how it was run: as §1
Plasmodium yoelii [4] = assay: Antiplasmodial activity as reduced parasitaemia against chloroquine-resistant Plasmodium yoelii N67 infected Swiss mice (Mus musculus) at 50 mg/kg/day after 4 days; assay type: functional; design: scale not given: the % may be the effect or the level left
How it was run: (§2)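 Swiss mice inoculated on day 0 with 1×10⁶ P. yoelii N-67 parasitized RBC. Groups of five received 50 mg/kg/day intraperitoneally, once daily on days 0–3, as aqueous suspensions with a few drops of Tween 80. Parasitaemia read from thin blood smears. Percent suppression calculated from the group mean against untreated infected controls.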

Plasmodium yoelii [5] = assay: Antiplasmodial activity as reduced parasitaemia against chloroquine-resistant Plasmodium yoelii N67 infected Swiss mice (Mus musculus) at 50 mg/kg/day intraperitoneal dose after 10 days; assay type: functional; design: scale not given: the % may be the effect or the level left; how it was run: as §2

O=C1C(=O)N(c2ccccc2)C(=S)N1CCNc1ccnc2cc(Cl)ccc12
selectivity ratio [1]: 118 | IC50 (Plasmodium falciparum): 0.119 µg/mL (≈ 0.29 µM)

C=CCNC(=S)NCCNc1ccnc2cc(Cl)ccc12
selectivity ratio [1]: 668 | IC50 (Plasmodium falciparum): 0.0261 µg/mL (≈ 0.0814 µM)

CCCC/N=C1\SC(=O)C(=O)N1CCCNc1ccnc2cc(Cl)ccc12
selectivity ratio [1]: 256 | IC50 (Plasmodium falciparum): 0.011 µg/mL (≈ 0.0272 µM)

S=C(NCCNc1ccnc2cc(Cl)ccc12)Nc1ccccc1
selectivity ratio [1]: 997 | IC50 (Plasmodium falciparum): 0.00922 µg/mL (≈ 0.0258 µM)

C=CCN1C(=O)C(=O)N(CCNc2ccnc3cc(Cl)ccc23)C1=S
selectivity ratio [1]: 141 | IC50 (Plasmodium falciparum): 0.104 µg/mL (≈ 0.278 µM)

C=CC/N=C1\SC(=O)C(=O)N1CCCNc1ccnc2cc(Cl)ccc12
selectivity ratio [1]: 475 | IC50 (Plasmodium falciparum): 0.112 µg/mL (≈ 0.287 µM)

O=C1C(=O)N(c2ccccc2Cl)C(=S)N1CCCNc1ccnc2cc(Cl)ccc12
selectivity ratio [1]: 122 | IC50 (Plasmodium falciparum): 0.0397 µg/mL (≈ 0.0864 µM)

O=C1S/C(=N\c2ccccc2)N(CCNc2ccnc3cc(Cl)ccc23)C1=O
selectivity ratio [1]: 605 | IC50 (Plasmodium falciparum): 0.0295 µg/mL (≈ 0.0718 µM)

S=C(NCCCNc1ccnc2cc(Cl)ccc12)Nc1ccccc1
selectivity ratio [1]: 968 | IC50 (Plasmodium falciparum): 0.01 µg/mL (≈ 0.027 µM)

CCN(CC)CCCC(C)Nc1ccnc2cc(Cl)ccc12 (centres undefined) [CHLOROQUINE]
Activity (Plasmodium yoelii [2]): 73.92% | Activity (Plasmodium yoelii [3]): 99.05%

C=CCN1C(=O)C(=O)N(CCCNc2ccnc3cc(Cl)ccc23)C1=S
selectivity ratio [1]: 80.4 | IC50 (Plasmodium falciparum): 0.0548 µg/mL (≈ 0.141 µM)

O=C1S/C(=N\c2ccccc2Cl)N(CCCNc2ccnc3cc(Cl)ccc23)C1=O
selectivity ratio [1]: 434 | IC50 (Plasmodium falciparum): 0.0175 µg/mL (≈ 0.0381 µM)

CCCCN1C(=O)C(=O)N(CCCNc2ccnc3cc(Cl)ccc23)C1=S
selectivity ratio [1]: 27.2 | IC50 (Plasmodium falciparum): 0.0697 µg/mL (≈ 0.172 µM)

C=CCNC(=S)NCCCNc1ccnc2cc(Cl)ccc12
selectivity ratio [1]: 582 | IC50 (Plasmodium falciparum): 0.042 µg/mL (≈ 0.125 µM)

S=C(NCCCNc1ccnc2cc(Cl)ccc12)Nc1ccccc1Cl
selectivity ratio [1]: 1110 | Activity (Plasmodium yoelii [4]): 16.82% | IC50 (Plasmodium falciparum): 0.0102 µg/mL (≈ 0.0251 µM)

O=C1C(=O)N(c2ccccc2Cl)C(=S)N1CCNc1ccnc2cc(Cl)ccc12
selectivity ratio [1]: 3.36 | IC50 (Plasmodium falciparum): 0.199 µg/mL (≈ 0.448 µM)

CCCCN1C(=O)C(=O)N(CCNc2ccnc3cc(Cl)ccc23)C1=S
selectivity ratio [1]: 406 | IC50 (Plasmodium falciparum): 0.0331 µg/mL (≈ 0.0846 µM)

O=C1S/C(=N\c2ccccc2Cl)N(CCNc2ccnc3cc(Cl)ccc23)C1=O
selectivity ratio [1]: 543 | Activity (Plasmodium yoelii [4]): 5.45% | IC50 (Plasmodium falciparum): 0.0121 µg/mL (≈ 0.0272 µM)

O=C1S/C(=N\c2ccccc2)N(CCCNc2ccnc3cc(Cl)ccc23)C1=O
selectivity ratio [1]: 637 | IC50 (Plasmodium falciparum): 0.011 µg/mL (≈ 0.026 µM)

C=CC/N=C1\SC(=O)C(=O)N1CCNc1ccnc2cc(Cl)ccc12
selectivity ratio [1]: 603 | IC50 (Plasmodium falciparum): 0.0324 µg/mL (≈ 0.0865 µM)

CCCCNC(=S)NCCNc1ccnc2cc(Cl)ccc12
selectivity ratio [1]: 750 | Activity (Plasmodium yoelii [5]): 50.5% | Activity (Plasmodium yoelii [4]): 99.27% | IC50 (Plasmodium falciparum): 0.00607 µg/mL (≈ 0.018 µM)

CCCC/N=C1\SC(=O)C(=O)N1CCNc1ccnc2cc(Cl)ccc12
selectivity ratio [1]: 480 | IC50 (Plasmodium falciparum): 0.0174 µg/mL (≈ 0.0446 µM)

CCCCNC(=S)NCCCNc1ccnc2cc(Cl)ccc12
selectivity ratio [1]: 600 | IC50 (Plasmodium falciparum): 0.0118 µg/mL (≈ 0.0337 µM)

O=C1C(=O)N(c2ccccc2)C(=S)N1CCCNc1ccnc2cc(Cl)ccc12
selectivity ratio [1]: 65.5 | IC50 (Plasmodium falciparum): 0.151 µg/mL (≈ 0.354 µM)

S=C(NCCNc1ccnc2cc(Cl)ccc12)Nc1ccccc1Cl
selectivity ratio [1]: 332 | IC50 (Plasmodium falciparum): 0.0205 µg/mL (≈ 0.0524 µM)

Source: ChEMBL document CHEMBL1138607, “Synthesis of novel thiourea, thiazolidinedione and thioparabanic acid derivatives of 4-aminoquinoline as potent antimalarials” (Bioorg Med Chem Lett, 2009)
